High-throughput results from PubChem BioAssay.
This is a sample that favours compounds with a hit; in the whole collection about 1.9% have one here.
HCV NS3 hel inh = inhibitors of Hepatitis C virus NS3 helicase. NS3 helicase DNA unwinding, Cy5 molecular beacon fluorescence. inhibition, % at 10.9 µM. actives 0.56% (n = 290,000). AID 1800;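 active = inhibition above the mean of all tested compounds plus 3 SD, set per campaign, cut at about 35% in these data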;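 note: 0% = DMSO wells and 100% = thioflavine S control wells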
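Assay system: hepatitis C virus NS3 helicase domain fragment enzyme. Also added: annealed dual-labelled DNA beacon duplex, ATP-started. Timing: 1 h reaction at 25 °C, ATP-initiated. Technique: Cy5 fluorescence at 0 and 60 min, beacon hairpin quenching. Evaluation: % inhibition of unwinding. Replication: one well per compound.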
core dimer inh = HCV core protein dimerization inhibition. TR-FRET GST/Flag-core106 dimerization, 1536-well. inhibition, % at 5 µM. actives 0.33% (n = 300,000);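 active = inhibition above the mean of all tested compounds plus 3 SD, set per screening campaign, cut at about 45% in these data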
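System: GST-tagged and Flag-tagged HCV core protein residues 1-106 / Input: core106 proteins, GST 13.5 nM and Flag 17 nM / Buffer or medium: KF-containing HEPES buffer, pH 7.45, DTT, CHAPS, BSA / Probe or stimulus: Eu-anti-GST and XL665-anti-Flag labelled anti-tag antibodies / Schedule: 4 h, 22.5 °C incubation / Technique: TR-FRET 671 and 617 nm emission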
ZTA counter = ZTA (EBV) inhibition in EBNA-1 counter-screen; ZTA-DNA binding, fluorescence polarization; inhibition, % at 11 µM; actives 0.15% (n = 320,000); AID 2234; in the data active = inhibition above about 33%
Target sequence (P03206 whole entry, looked up): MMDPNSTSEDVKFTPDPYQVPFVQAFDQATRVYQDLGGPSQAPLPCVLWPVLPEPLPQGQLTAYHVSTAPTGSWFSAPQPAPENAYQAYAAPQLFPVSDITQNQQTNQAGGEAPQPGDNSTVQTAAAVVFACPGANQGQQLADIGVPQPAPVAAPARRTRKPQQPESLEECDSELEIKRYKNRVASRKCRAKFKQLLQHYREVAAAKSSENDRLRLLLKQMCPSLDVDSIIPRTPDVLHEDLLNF
EBNA-1 inhibitor = blocks EBNA-1 binding to DNA. EBNA-1 DNA binding, fluorescence polarization. inhibition, % at 14.8 µM. actives 0.34% (n = 300,000); in the data active = inhibition above about 28%
PP1 inh = PP1-alpha (human) inhibition in PP5 counter-screen; purified PP1alpha, OMFP fluorescence; inhibition, % at 6.7 µM; actives 0.9% (n = 320,000);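 active = inhibition above the mean inhibition of all tested compounds plus 3 SD, computed separately for each screening campaign, cut at about 15% in these data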
Target sequence (P62136 whole entry, looked up): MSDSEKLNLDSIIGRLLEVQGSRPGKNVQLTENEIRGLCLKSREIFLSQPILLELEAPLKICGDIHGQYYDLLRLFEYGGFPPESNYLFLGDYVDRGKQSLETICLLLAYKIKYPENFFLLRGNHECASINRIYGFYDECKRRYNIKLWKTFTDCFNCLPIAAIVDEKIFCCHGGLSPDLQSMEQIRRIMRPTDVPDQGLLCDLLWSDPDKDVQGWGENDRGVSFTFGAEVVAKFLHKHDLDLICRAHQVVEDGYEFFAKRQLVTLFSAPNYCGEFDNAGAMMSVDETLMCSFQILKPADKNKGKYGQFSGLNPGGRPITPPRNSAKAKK
NS3 helicase cf = HCV NS3 helicase inhibition, confirmation assay; NS3 helicase DNA unwinding, Cy5 molecular beacon fluorescence; shares compounds with HCV NS3 hel inh; inhibition, % at 10.9 µM; actives 31% (n = 1,600);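 active = inhibition above the mean of all tested compounds plus 3 SD, cutoff set per campaign, cut at about 36% in these data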
FID counter trip = counter-screen for HCV NS3 helicase inhibitors: DNA intercalator displacement | shares compounds with HCV NS3 hel inh | DNA fluorescent intercalator displacement, fluorescence | inhibition, % at 7.9 µM | actives 4% (n = 1,600) | AID 1945; in the data active = inhibition above about 37%;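 note: 0% = vehicle and 100% = reference compound; higher means more displacement of ethidium bromide from the DNA hairpin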
Numbers without * were called inactive; x = not tested or not shown; + = active, no number.

SMILES | HCV NS3 hel inh | core dimer inh | ZTA counter | EBNA-1 inhibitor | PP1 inh | NS3 helicase cf | FID counter trip
Cc1ccc(-c2csc(NC(=O)c3ccc(Br)cc3)c2C(=O)O)cc1 | 41.6* | 19.9 | -8.2 | 2.1 | -1.2 | 68.7* | -0.6
COC(=O)C(C)n1cnc2c(nnn2-c2cccc(OC)c2)c1=O (stereo not given) | -9.6 | -3.0 | 17.8 | 5.4 | 0.3 | x | x
CCCCNC(=O)COC(=O)c1c2c(nc3ccccc13)/C(=C/c1cccs1)CC2 | 37.9* | 32.9 | 7.2 | -4.2 | 11.7 | -11.7 | -5.6
COc1cccc(-c2nc(-c3ccccc3)c(-c3ccccc3)[nH]2)c1OCC(=O)O | 45.6* | x | x | x | x | 64.4* | -11.6
COc1cc2c(C#N)c(N3CCCCC3)nc(N)c2c(N)n1 | 12.3 | 18.7 | -1.5 | 1.7 | 2.2 | x | x
CCOC(=O)C1CCCN(C(=O)c2cc3c(=O)n(C)c4ccccc4c3n2C)C1 (stereo not given) | 74.9* | 3.9 | 12.8 | 9.1 | -4.2 | -10.4 | -30.8
N=C1CCC(=N)c2c1c(O)c1ccccc1c2O | 43.2* | -22.6 | 36.8* | 25.2 | -0.9 | 49.7* | 0.7
CSc1ccccc1C(=O)Nc1cc2c(cc1C(=O)O)OCCCO2 | 14.1 | -12.6 | -21.2 | -14.4 | 1.0 | x | x
N#Cc1c(-c2c(Cl)cccc2Cl)noc1/C=C/Nc1ccc(C(=O)O)cc1 | 30.0 | 17.1 | -8.4 | -4.9 | 5.1 | x | x
CCc1cccc2c1Sc1ccccc1CC2N1CCNCC1 (stereo not given) | x | -17.0 | -18.5 | -4.4 | 11.1 | x | x
CCc1ccc(C2CC(=O)N3CN(c4ccccc4)CSC3=C2C#N)cc1 (stereo not given) | 44.1* | 12.2 | 12.8 | -4.3 | 5.2 | 33.7 | -12.9
O=c1c(C(c2ccc(Cl)cc2)c2c(O)nc3n(c2=O)CCS3)c(O)nc2n1CCS2 | 46.6* | 1.4 | 10.1 | 4.1 | -7.6 | 22.6 | 1.6
CCOc1ccc(-n2nc3ccc(N)cc3n2)cc1 | 44.1* | x | x | x | x | -14.6 | -0.7
N#Cc1ccc(-c2cccs2)nc1SCc1cccnc1 | -6.9 | 8.1 | -7.3 | -3.8 | 4.7 | x | x
Cc1ccc(OCC(=O)Nc2nnc(S(=O)(=O)N3CCC(C)CC3)s2)cc1 | 36.0* | 35.6 | -7.0 | 1.2 | 5.6 | -15.8 | -5.8
Cc1cccc(CSc2nc3sc(C)c(C)c3c(=O)n2Cc2ccco2)c1 | 39.2* | 2.2 | 0.6 | 1.7 | 1.4 | -8.7 | 7.4
Cc1oc2c(c(C)cc3oc(=O)c(CC(=O)N[C@@H](C)C(=O)O)c(C)c32)c1C | 10.6 | 5.0 | -2.0 | -1.1 | -1.3 | x | x
O=C(Nc1nnc(C2CC2)s1)c1cc(S(=O)(=O)N2CCN(c3ccccc3)CC2)ccc1Cl | 1.9 | 8.5 | 0.5 | -6.0 | 3.0 | x | x
CC(=O)c1sc(NC(=O)c2ccc(COc3ccccc3Cl)o2)nc1C | 41.7* | 2.6 | -4.8 | -1.4 | -0.9 | 20.6 | 14.9
COc1ccc(CCN(C)C(=O)C2CCCN(C3CCN(Cc4ccccc4)CC3)C2)cc1OC (stereo not given) | 3.0 | 9.2 | 2.0 | -0.9 | 2.1 | x | x
COc1cccc(NC(=O)COC(=O)c2ccc(C)c(S(=O)(=O)N3CCCCC3)c2)c1 | x | x | -19.9 | x | 0.8 | x | x
CC1=C(C)C(=O)C(N2CCOCC2)=CC1=O | 1.3 | x | x | x | x | x | x
O=C(c1cccc(Br)c1)N1CCN(c2cnn(-c3ccccc3)c(=O)c2Cl)CC1 | -8.2 | 2.4 | 5.2 | 11.2 | -1.9 | x | x
Nc1cc(=O)[nH]c(N2CCN(c3ccccc3)CC2)n1 | -1.4 | -2.9 | 12.6 | 8.5 | -2.6 | x | x
O=C(O)c1nn(Cc2csc(-c3ccccc3)n2)c(=O)c2ccccc12 | 48.3* | -6.8 | -20.8 | -13.5 | -3.3 | 7.7 | -22.8
SMILES | HCV NS3 hel inh | core dimer inh | ZTA counter | EBNA-1 inhibitor | PP1 inh | NS3 helicase cf | FID counter trip
Cc1cccc(C(=O)Nc2ccc(C(=O)N/N=C/c3ccc(C)o3)cc2)c1 | 40.6* | -6.2 | -22.4 | -5.3 | 9.3 | -15.7 | -20.3
Cc1c(NC(=O)COC(=O)c2ccccc2Cl)c(=O)n(-c2ccccc2)n1C | 107.7* | -0.1 | -3.5 | 2.3 | -3.9 | -11.1 | -1.1
CCOc1ccc(-c2ccc(/C=C3/C(=N)N4C(C)=CSC4=NC3=O)o2)c([N+](=O)[O-])c1 | 48.1* | 36.0 | 3.9 | -7.4 | 5.8 | -2.9 | 1.8
CCn1c(SCC(=O)Nc2cc(C)on2)nnc1-c1ccc(OC)cc1 | 9.2 | 1.8 | -10.2 | 6.2 | 0.9 | x | x
Cc1c(OCC(=O)N[C@@H](Cc2ccccc2)C(=O)O)ccc2c3c(c(=O)oc12)CCC3 | 22.9 | 1.3 | 16.0 | 9.2 | 0.1 | x | x
CCc1ccc(/C=C/C(=O)C2C(=O)c3ccccc3C2=O)cc1 | 37.8* | 6.8 | -1.4 | 11.6 | 0.9 | 5.4 | 5.4
CN(C)c1ccc(N2CN=C3SCC(=O)N3C2)cc1 | 59.1* | -37.5 | + | + | 2.2 | -5.7 | 27.2
CN(C)c1ccc(N=C/C=C2/N(C)c3ccccc3C2(C)C)cc1 | 36.2* | x | x | x | x | -13.1 | 42.0*
O=C(Nc1ccncc1)c1ccc(Cl)c(S(=O)(=O)N2CCc3ccccc32)c1 | x | 5.3 | -9.6 | -12.2 | 4.6 | x | x
O=C(NNC1CC(=O)N(c2ccccc2)C1=O)c1ccc(COc2ccccc2Cl)o1 (stereo not given) | 60.1* | 6.7 | -12.6 | 6.9 | -4.2 | -11.9 | -26.7
CCc1ccc(/C=C2\Oc3c(ccc(O)c3CN3CCN(CCO)CC3)C2=O)cc1 | 50.5* | -5.2 | -12.0 | -4.7 | -2.4 | -13.5 | 31.6
CCOC(=O)c1ccc(N=Cc2c(O)c3ccccc3oc2=O)cc1 | 41.4* | 9.5 | 11.5 | -6.2 | 8.9 | -14.6 | -2.7
O=C1/C(=C/c2ccco2)SC(=S)N1C1CCS(=O)(=O)C1 (stereo not given) | 38.1* | 21.3 | 11.1 | -2.9 | 8.1 | -26.4 | 0.5
O=C1CC(NCc2ccc3c(c2)OCO3)C(=O)N1CCc1ccccc1 (stereo not given) | 54.1* | -2.7 | -3.5 | 10.3 | -1.9 | -12.6 | -18.3
CC1Cc2ccccc2C(CCc2ccccc2)=N1 (stereo not given) | -3.3 | -7.9 | -12.2 | -6.8 | -0.9 | x | x
